Experimental data reported in ChEMBL document CHEMBL5058577, “EUbOPEN Chemogenomics Library 2 (Multiplex)” (2022).

Tested on: U2OS
Experiment: Multiplex assay against U2OS
Assay type: toxicity, cell-based
Conditions: human
How it was run: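 Live cells were stained at seeding with Hoechst33342, BioTracker Green Microtubule Cytoskeleton Dye, MitoTracker Red and Annexin V Alexa Fluor 680, then imaged on a CQ1 microscope at 37°C and 5% CO2 after compound addition. CellPathfinder machine-learning gating split cells into Hoechst high-intensity objects or normal cells. Normal cells were split into healthy, pyknosed or fragmented nuclei, and pyknosed cells into mitotic or apoptotic. Tubulin, mitochondrial-mass and membrane-permeability phenotypes are per cents of healthy-nucleus cells.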

[1] = 12 h, 1 µM, compound concentration 1 uM, replicate 1
[2] = 12 h, 1 µM, compound concentration 1 uM, replicate 2
[3] = 12 h, 10 µM, compound concentration 10 uM, replicate 1
[4] = 12 h, 10 µM, compound concentration 10 uM, replicate 2
[5] = 24 h, 1 µM, compound concentration 1 uM, replicate 1
[6] = 24 h, 1 µM, compound concentration 1 uM, replicate 2
[7] = 24 h, 10 µM, compound concentration 10 uM, replicate 1
[8] = 24 h, 10 µM, compound concentration 10 uM, replicate 2
[9] = 48 h, 1 µM, compound concentration 1 uM, replicate 1
[10] = 48 h, 1 µM, compound concentration 1 uM, replicate 2
[11] = 48 h, 10 µM, compound concentration 10 uM, replicate 1
[12] = 48 h, 10 µM, compound concentration 10 uM, replicate 2

For CC[C@@H](C)Nc1nc(C)nc2c(-c3ccc(OC)nc3C)c(C)nn12 [PEXACERFONT], the “Population Apoptotic (%)” value [1] was 73%, the “Population Fragmented Nuclei (%)” value [1] was 24% and the “Population Healthy Nuclei (%)” value [1] was 66%. The “Population Hoechst High Intensity Objects (%)” value [1] was 3%, the “Population Membrane Permeable-Phenotype (%)” value [1] was 2% and the “Population Mitochondria Different-Phenotype (%)” value [1] was 3%. For the same compound, the “Population Mitotic Cells (%)” value [1] was 26%, the “Population Normal (%)” value [1] was 96% and the “Population Pyknosed Nuclei (%)” value [1] was 9%. For the same compound, the “Population Tubulin-Different-Phenotype (%)” value [1] was 2%, the “Total Cell Count” value [1] was 258 and the “Population Apoptotic (%)” value [2] was 87%. The “Population Fragmented Nuclei (%)” value [2] was 17%, the “Population Healthy Nuclei (%)” value [2] was 76% and the “Population Hoechst High Intensity Objects (%)” value [2] was 0%. For the same compound, the “Population Membrane Permeable-Phenotype (%)” value [2] was 1%, the “Population Mitochondria Different-Phenotype (%)” value [2] was 0% and the “Population Mitotic Cells (%)” value [2] was 12%. The “Population Normal (%)” value [2] was 99%, the “Population Pyknosed Nuclei (%)” value [2] was 5% and the “Population Tubulin-Different-Phenotype (%)” value [2] was 0%. For the same compound, the “Total Cell Count” value [2] was 136, the “Population Apoptotic (%)” value [3] was 90% and the “Population Fragmented Nuclei (%)” value [3] was 26%. The “Population Healthy Nuclei (%)” value [3] was 64%, the “Population Hoechst High Intensity Objects (%)” value [3] was 1% and the “Population Membrane Permeable-Phenotype (%)” value [3] was 2%. The “Population Mitochondria Different-Phenotype (%)” value [3] was 1%, the “Population Mitotic Cells (%)” value [3] was 9% and the “Population Normal (%)” value [3] was 98%. The “Population Pyknosed Nuclei (%)” value [3] was 8%, the “Population Tubulin-Different-Phenotype (%)” value [3] was 1% and the “Total Cell Count” value [3] was 265. For the same compound, the “Population Fragmented Nuclei (%)” value [4] was 21%, the “Population Healthy Nuclei (%)” value [4] was 70% and the “Population Membrane Permeable-Phenotype (%)” value [4] was 12%. For the same compound, the “Population Mitochondria Different-Phenotype (%)” value [4] was 7%, the “Population Mitotic Cells (%)” value [4] was 10% and the “Population Pyknosed Nuclei (%)” value [4] was 7%. For the same compound, the “Population Tubulin-Different-Phenotype (%)” value [4] was 4%, the “Total Cell Count” value [4] was 128 and the “Population Apoptotic (%)” value [5] was 80%. For the same compound, the “Population Fragmented Nuclei (%)” value [5] was 21%, the “Population Healthy Nuclei (%)” value [5] was 69% and the “Population Hoechst High Intensity Objects (%)” value [5] was 2%. The “Population Membrane Permeable-Phenotype (%)” value [5] was 5%, the “Population Mitochondria Different-Phenotype (%)” value [5] was 2% and the “Population Mitotic Cells (%)” value [5] was 20%. For the same compound, the “Population Normal (%)” value [5] was 97%, the “Population Pyknosed Nuclei (%)” value [5] was 8% and the “Population Tubulin-Different-Phenotype (%)” value [5] was 2%. For the same compound, the “Total Cell Count” value [5] was 346, the “Population Apoptotic (%)” value [6] was 85% and the “Population Fragmented Nuclei (%)” value [6] was 16%. For the same compound, the “Population Healthy Nuclei (%)” value [6] was 75%, the “Population Membrane Permeable-Phenotype (%)” value [6] was 3% and the “Population Mitochondria Different-Phenotype (%)” value [6] was 6%. For the same compound, the “Population Mitotic Cells (%)” value [6] was 14%, the “Total Cell Count” value [6] was 172 and the “Population Apoptotic (%)” value [7] was 80%. The “Population Fragmented Nuclei (%)” value [7] was 21%, the “Population Healthy Nuclei (%)” value [7] was 71% and the “Population Hoechst High Intensity Objects (%)” value [7] was 2%. The “Population Membrane Permeable-Phenotype (%)” value [7] was 5%, the “Population Mitochondria Different-Phenotype (%)” value [7] was 3% and the “Population Mitotic Cells (%)” value [7] was 19%. For the same compound, the “Population Normal (%)” value [7] was 97%, the “Population Pyknosed Nuclei (%)” value [7] was 7% and the “Population Tubulin-Different-Phenotype (%)” value [7] was 4%. The “Total Cell Count” value [7] was 307, the “Population Apoptotic (%)” value [8] was 92% and the “Population Fragmented Nuclei (%)” value [8] was 14%. For the same compound, the “Population Healthy Nuclei (%)” value [8] was 77%, the “Population Hoechst High Intensity Objects (%)” value [8] was 0% and the “Population Membrane Permeable-Phenotype (%)” value [8] was 7%. For the same compound, the “Population Mitotic Cells (%)” value [8] was 7%, the “Population Normal (%)” value [8] was 99% and the “Population Pyknosed Nuclei (%)” value [8] was 8%. For the same compound, the “Population Tubulin-Different-Phenotype (%)” value [8] was 3%, the “Total Cell Count” value [8] was 159 and the “Population Apoptotic (%)” value [9] was 88%. The “Population Fragmented Nuclei (%)” value [9] was 16%, the “Population Healthy Nuclei (%)” value [9] was 75% and the “Population Hoechst High Intensity Objects (%)” value [9] was 1%. The “Population Membrane Permeable-Phenotype (%)” value [9] was 3%, the “Population Mitochondria Different-Phenotype (%)” value [9] was 1% and the “Population Mitotic Cells (%)” value [9] was 11%. For the same compound, the “Population Normal (%)” value [9] was 98%, the “Population Pyknosed Nuclei (%)” value [9] was 7% and the “Population Tubulin-Different-Phenotype (%)” value [9] was 1%. For the same compound, the “Total Cell Count” value [9] was 476, the “Population Apoptotic (%)” value [10] was 91% and the “Population Healthy Nuclei (%)” value [10] was 73%. The “Population Hoechst High Intensity Objects (%)” value [10] was 2%, the “Population Membrane Permeable-Phenotype (%)” value [10] was 5% and the “Population Mitochondria Different-Phenotype (%)” value [10] was 4%. The “Population Mitotic Cells (%)” value [10] was 8%, the “Population Normal (%)” value [10] was 97% and the “Population Pyknosed Nuclei (%)” value [10] was 9%. The “Population Tubulin-Different-Phenotype (%)” value [10] was 4%, the “Total Cell Count” value [10] was 261 and the “Population Apoptotic (%)” value [11] was 94%. The “Population Fragmented Nuclei (%)” value [11] was 17%, the “Population Healthy Nuclei (%)” value [11] was 74% and the “Population Hoechst High Intensity Objects (%)” value [11] was 1%. For the same compound, the “Population Membrane Permeable-Phenotype (%)” value [11] was 4%, the “Population Mitochondria Different-Phenotype (%)” value [11] was 1% and the “Population Mitotic Cells (%)” value [11] was 5%. The “Population Normal (%)” value [11] was 98%, the “Population Pyknosed Nuclei (%)” value [11] was 8% and the “Population Tubulin-Different-Phenotype (%)” value [11] was 1%. For the same compound, the “Total Cell Count” value [11] was 478, the “Population Apoptotic (%)” value [12] was 100% and the “Population Fragmented Nuclei (%)” value [12] was 13%. For the same compound, the “Population Healthy Nuclei (%)” value [12] was 77%, the “Population Membrane Permeable-Phenotype (%)” value [12] was 6% and the “Population Mitochondria Different-Phenotype (%)” value [12] was 3%. The “Population Mitotic Cells (%)” value [12] was 0%, the “Population Tubulin-Different-Phenotype (%)” value [12] was 2% and the “Total Cell Count” value [12] was 242.
